Source: ChEMBL document CHEMBL3745667, “Identification of Noncompetitive Inhibitors of Cytosolic 5'-Nucleotidase II Using a Fragment-Based Approach” (J Med Chem, 2015)

How the values were obtained:
[1] = molecular target: T1, Cytosolic purine 5'-nucleotidase (Homo sapiens, UniProt P49902); test: Inhibition of recombinant N-terminal truncated human cytosolic 5'-nucleotidase-2 assessed as inhibition of inosine 5'-monophosphate hydrolysis at 1 mM by rapid green malachite assay
In short: (§1)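 Purified recombinant N-terminally truncated cN-II expressed in E. coli, with IMP as substrate. Released phosphate was read by green malachite colorimetry. Inhibitor was tested at a single level, 0.2 mM or 1 mM. Compounds that are not water-soluble were added in DMSO, not exceeding 2% final.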

[2] = test system: RL; test: Antiproliferative activity against human RL cells after 72 hrs by MTT assay; type: functional, cell-based
In short: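 MTT assay on RL human follicular lymphoma cells treated with a range of compound concentrations for 72 h. IC50 calculated with CompuSyn and given as the mean ± SEM of at least three independent experiments.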

[3] = test system: RL; test: Antiproliferative activity against human RL cells after 72 hrs by MTT assay in presence of fludarabine; type: functional, cell-based
[4] = test system: RL; test: Antiproliferative activity against human RL cells after 72 hrs by MTT assay in presence of cladribine; type: functional, cell-based
[5] = test system: RL; test: Antiproliferative activity against human RL cells after 72 hrs by MTT assay in presence of clofarabine; type: functional, cell-based
[6] = molecular target: T1, Cytosolic purine 5'-nucleotidase; test: Inhibition of recombinant N-terminal truncated human cytosolic 5'-nucleotidase-2 assessed as inhibition of inosine 5'-monophosphate hydrolysis at 0.2 mM by rapid green malachite assay; in short: as §1
[7] = molecular target: T1, Cytosolic purine 5'-nucleotidase; test: Inhibition of recombinant N-terminal truncated human cytosolic 5'-nucleotidase-2 assessed as inhibition of inosine 5'-monophosphate hydrolysis by steady state kinetics with HPLC quantification

T1 sequence (P49902 whole entry, the tested form may be a part): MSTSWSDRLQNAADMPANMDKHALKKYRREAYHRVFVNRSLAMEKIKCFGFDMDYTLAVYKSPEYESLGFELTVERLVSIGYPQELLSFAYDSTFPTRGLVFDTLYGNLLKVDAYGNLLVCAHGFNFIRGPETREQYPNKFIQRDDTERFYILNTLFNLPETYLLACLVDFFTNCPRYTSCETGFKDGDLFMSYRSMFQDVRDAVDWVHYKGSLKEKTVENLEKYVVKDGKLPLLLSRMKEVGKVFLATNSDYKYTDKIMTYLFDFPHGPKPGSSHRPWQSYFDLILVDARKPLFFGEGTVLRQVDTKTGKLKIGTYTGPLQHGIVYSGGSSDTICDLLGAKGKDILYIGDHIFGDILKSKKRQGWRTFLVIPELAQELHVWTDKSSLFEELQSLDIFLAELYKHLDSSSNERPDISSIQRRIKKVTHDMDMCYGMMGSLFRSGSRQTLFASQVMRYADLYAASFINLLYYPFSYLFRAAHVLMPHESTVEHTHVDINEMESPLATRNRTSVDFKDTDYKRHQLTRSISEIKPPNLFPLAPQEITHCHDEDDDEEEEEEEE

SMILES | inhibition [1] | also measured
Nc1ccc(-c2ccc(N)c(O)c2)cc1O | 23% | 
O=C1c2ccc(S(=O)(=O)O)cc2C(=O)c2ccc(S(=O)(=O)O)cc21 |  | IC50 [2]: 1040 µM; CI95 [3]: 4.2; CI95 [4]: 0.4; CI95 [5]: 0.24; inhibition [6]: 20%; Ki [7]: 2000 µM
c1ccc(-c2c[nH]cn2)cc1 | 36% | 
Nc1ccccc1-c1ccccc1 | 36% | 
Oc1ccc2ccc(O)cc2c1 | 40% | 
O=C(Nc1ncnc2nc[nH]c12)c1ccccc1 | 28% | 
OCc1nc2ccccc2[nH]1 | 11% | 
Nc1cccc2cnccc12 | 30% | 
c1ccc(N2CCNCC2)nc1 | 0.5% | 
Nc1nc(Cl)c2nc[nH]c2n1 | 23% | 
Nc1[nH]cnc2ncnc1-2 | 19% | 
Oc1ccccc1-c1ccccc1 | 19% | 
c1ccc(CNc2ncnc3[nH]cnc23)cc1 | 20% | 
OC(c1ccccc1)c1ccccc1 | 2% | 
Oc1ccc(-c2ccc(O)cc2)cc1 | 8% | 
